Source: ChEMBL document CHEMBL1156068, “Synthesis, pharmacological and antiviral activity of 1,3-thiazepine derivatives” (Eur J Med Chem, 2009)
Active and inactive are the calls of the source. The calls are words filed in the database; no cut-off is given here.

Columns and labels:
Coxsackievirus B2 = assay: Antiviral activity against Coxsackie virus B2 infected in african green monkey Vero76 cells after 3 days by plaque reduction assay; format: functional, organism-based; details: Vero 76
Procedure, shortened: (§1)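 Vero 76 monolayers (2×10^5 cells/well, overnight) infected to give 50–100 PFU/well. Unadsorbed virus removed, then DMEM with 1% FCS, 0.75% methylcellulose and serial compound dilutions added. Incubated at 37 °C for 3 days (CVB-2, HSV-1) or 5 days (RSV). Fixed and stained with 50% ethanol/0.8% crystal violet in PBS; plaques counted.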

[1] = test system: Bovine viral diarrhea virus 1; assay: Antiviral activity against Bovine viral diarrhea virus infected in MDBK cells assessed as protection against virus induced cytopathogenicity after 3 to 4 days by MTT assay; format: functional, organism-based
Procedure, shortened: (§2)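 Monolayers were grown overnight at 37 °C, 5% CO2: MDBK at 3×10^4 cells/well, BHK at 5×10^4 cells/well. Cells infected at m.o.i. 0.01. After 1 h, serial compound dilutions added in MEM with 1% FCS. Viability read by MTT after 3–4 days at 37 °C. EC50 is the concentration giving 50% protection from cytopathogenicity.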

[2] = test system: Vesicular stomatitis virus; assay: Antiviral activity against Vesicular stomatitis virus infected in african green monkey Vero76 cells after 2 days by plaque reduction assay; format: functional, organism-based; details: Vero 76
Human alphaherpesvirus 1 = assay: Antiviral activity against HSV1 infected in african green monkey Vero76 cells after 3 days by plaque reduction assay; format: functional, organism-based; details: Vero 76; procedure, shortened: as §1
[3] = test system: Respiratory syncytial virus; assay: Antiviral activity against Respiratory syncytial virus infected in african green monkey Vero76 cells after 5 days by plaque reduction assay; format: functional, organism-based; details: Vero 76; procedure, shortened: as §1
Yellow fever virus = assay: Antiviral activity against Yellow fever virus infected in BHK-21 cells assessed as protection against virus induced cytopathogenicity after 3 to 4 days by MTT assay; format: functional, organism-based
Procedure, shortened: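 BHK cells were seeded at 5 × 10^4 per well and grown overnight to monolayers, then infected at m.o.i. 0.01 in serum-free medium. One hour later, MEM Earle's with 1% FCS (final) and serial compound dilutions were added. After 3–4 days at 37 °C, viability was read by MTT. EC50 is the concentration giving 50% protection from virus-induced cytopathogenicity.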

Poliovirus 1 = assay: Antiviral activity against Poliovirus type 1 Sabin infected in african green monkey Vero76 cells after 2 days by plaque reduction assay; format: functional, cell-based; details: Vero 76
[4] = test system: Human immunodeficiency virus 1; assay: Antiviral activity against wild type HIV1 3B infected in human MT4 cells assessed as protection against virus induced cytopathogenicity after 4 days by MTT assay; format: functional, organism-based; details: Human immunodeficiency virus 1, 3B, MT4, 96 h
Procedure, shortened: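 MT-4 cells (1×10^4/well) in RPMI with serial compound dilutions were infected with HIV-1 (100 CCID50; m.o.i. 0.01). After 4 days, viability was measured by MTT. EC50 is the concentration giving 50% protection from virus-induced cytopathogenicity. Compounds were prepared as 100 mM DMSO stocks diluted in medium.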

[5] = Cytotoxicity against human MT4 cells assessed as reduction of cell viability after 96 hrs by MTT assay; format: cell-based
Procedure, shortened: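 Exponentially growing, mock-infected MT-4 cells were seeded at 1×10^5 cells mL-1 in RPMI-1640 with 10% FCS and penicillin/streptomycin, with serial compound dilutions. Incubated 96 h at 37 °C, 5% CO2, then viability read by MTT. CC50 is the concentration reducing viability by 50%.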

[6] = test system: Mammalian orthoreovirus 1; assay: Antiviral activity against Reo virus type-1 infected in BHK-21 cells assessed as protection against virus induced cytopathogenicity after 3 to 4 days by MTT assay; format: functional, organism-based; procedure, shortened: as §2
Vaccinia virus = assay: Antiviral activity against Vaccinia virus infected in african green monkey Vero76 cells after 3 days by plaque reduction assay; format: functional, organism-based; details: Orthopoxvirus vaccinia; Vero 76

C=CC/N=C1\SCCCCN1N1C(=O)C2C3CC(C(C)C)C(C=C3C)C2C1=O (stereo not drawn)
Activity (Coxsackievirus B2): inactive
Activity [1]: inactive
Activity [2]: inactive
Activity (Human alphaherpesvirus 1): inactive
Activity [3]: inactive
Activity (Yellow fever virus): inactive
Activity (Poliovirus 1): inactive
EC50 [4]: > 59 µM
CC50 at 96 h [5]: 59 µM
Activity [6]: inactive
Activity (Vaccinia virus): inactive

CC1=CC2C(C(C)C)CC1C1C(=O)N(N3CCCCS/C3=N\c3ccc(Cl)cc3)C(=O)C21 (stereo not drawn)
Activity (Coxsackievirus B2): inactive
Activity [1]: inactive
Activity [2]: inactive
Activity (Human alphaherpesvirus 1): inactive
Activity [3]: inactive
Activity (Yellow fever virus): inactive
Activity (Poliovirus 1): inactive
EC50 [4]: > 30 µM
CC50 at 96 h [5]: 30 µM
Activity [6]: inactive
Activity (Vaccinia virus): inactive

CC(C)C12C=CC(C)(CC1)C1C(=O)N(N3CCCCS/C3=N\c3ccc(F)cc3)C(=O)C12 (stereo not drawn)
Activity (Coxsackievirus B2): inactive
Activity [1]: inactive
Activity [2]: inactive
Activity (Human alphaherpesvirus 1): inactive
Activity [3]: inactive
Activity (Yellow fever virus): inactive
Activity (Poliovirus 1): inactive
EC50 [4]: > 86 µM
CC50 at 96 h [5]: 86 µM
Activity [6]: inactive
Activity (Vaccinia virus): inactive

CC1=CC2C(C(C)C)CC1C1C(=O)N(NC(=S)Nc3ccc(Cl)c(Cl)c3)C(=O)C21 (stereo not drawn)
Activity (Coxsackievirus B2): inactive
Activity [1]: inactive
Activity [2]: inactive
Activity (Human alphaherpesvirus 1): inactive
Activity [3]: inactive
Activity (Yellow fever virus): inactive
Activity (Poliovirus 1): inactive
EC50 [4]: > 41 µM
CC50 at 96 h [5]: 41 µM
Activity [6]: inactive
Activity (Vaccinia virus): inactive

CC(C)C12C=CC(C)(CC1)C1C(=O)N(NC(=S)Nc3ccc(F)cc3)C(=O)C12 (stereo not drawn)
Activity (Coxsackievirus B2): inactive
Activity [1]: inactive
Activity [2]: inactive
Activity (Human alphaherpesvirus 1): inactive
Activity [3]: inactive
Activity (Yellow fever virus): inactive
Activity (Poliovirus 1): inactive
Activity [6]: inactive
Activity (Vaccinia virus): inactive

CC1=CC2C(C(C)C)CC1C1C(=O)N(NC(=S)Nc3ccc(F)cc3)C(=O)C21 (stereo not drawn)
Activity (Coxsackievirus B2): inactive
Activity [1]: inactive
Activity [2]: inactive
Activity (Human alphaherpesvirus 1): inactive
Activity [3]: inactive
Activity (Yellow fever virus): inactive
Activity (Poliovirus 1): inactive
EC50 [4]: > 69 µM
CC50 at 96 h [5]: 69 µM
Activity [6]: inactive
Activity (Vaccinia virus): inactive

CC1=CC2C(C(C)C)CC1C1C(=O)N(NC(=S)Nc3ccc(I)cc3)C(=O)C21 (stereo not drawn)
Activity (Coxsackievirus B2): inactive
Activity [1]: inactive
Activity [2]: inactive
Activity (Human alphaherpesvirus 1): inactive
Activity [3]: inactive
Activity (Yellow fever virus): inactive
Activity (Poliovirus 1): inactive
EC50 [4]: > 45 µM
CC50 at 96 h [5]: 45 µM
Activity [6]: inactive
Activity (Vaccinia virus): inactive

CC1=CC2C(C(C)C)CC1C1C(=O)N(N3CCCCS/C3=N\c3ccc(F)cc3)C(=O)C21 (stereo not drawn)
Activity (Coxsackievirus B2): inactive
Activity [1]: inactive
Activity [2]: inactive
Activity (Human alphaherpesvirus 1): inactive
Activity [3]: inactive
Activity (Yellow fever virus): inactive
Activity (Poliovirus 1): inactive
EC50 [4]: > 49 µM
CC50 at 96 h [5]: 49 µM
Activity [6]: inactive
Activity (Vaccinia virus): inactive

C=CCNC(=S)NN1C(=O)C2C(C1=O)C1(C(C)C)C=CC2(C)CC1 (stereo not drawn)
Activity (Coxsackievirus B2): inactive
EC50 ([1]; Bovine viral diarrhea virus isolates and strains): 52 µM
Activity [2]: inactive
Activity (Human alphaherpesvirus 1): inactive
Activity [3]: inactive
Activity (Poliovirus 1): inactive
EC50 [4]: > 100 µM
CC50 at 96 h [5]: > 100 µM
Activity [6]: inactive
Activity (Vaccinia virus): inactive

CC(C)C12C=CC(C)(CC1)C1C(=O)N(NC(=S)NCc3ccccc3)C(=O)C12 (stereo not drawn)
Activity (Coxsackievirus B2): inactive
Activity [2]: inactive
Activity (Human alphaherpesvirus 1): inactive
Activity [3]: inactive
EC50 (Yellow fever virus): 41 µM
Activity (Poliovirus 1): inactive
EC50 [4]: > 58 µM
CC50 at 96 h [5]: 58 µM
Activity [6]: inactive
Activity (Vaccinia virus): inactive

CC1=CC2C(C(C)C)CC1C1C(=O)N(NC(=S)Nc3ccc(Cl)cc3)C(=O)C21 (stereo not drawn)
Activity (Coxsackievirus B2): inactive
Activity [1]: inactive
Activity [2]: inactive
Activity (Human alphaherpesvirus 1): inactive
Activity [3]: inactive
Activity (Yellow fever virus): inactive
Activity (Poliovirus 1): inactive
EC50 [4]: > 45 µM
CC50 at 96 h [5]: 45 µM
Activity [6]: inactive
Activity (Vaccinia virus): inactive

Cc1ccc(/N=C2\SCCCCN2N2C(=O)C3C(C2=O)C2(C(C)C)C=CC3(C)CC2)cc1 (stereo not drawn)
Activity (Coxsackievirus B2): inactive
Activity [1]: inactive
Activity [2]: inactive
Activity (Human alphaherpesvirus 1): inactive
Activity [3]: inactive
Activity (Yellow fever virus): inactive
Activity (Poliovirus 1): inactive
Activity [6]: inactive
Activity (Vaccinia virus): inactive

CC(C)C12C=CC(C)(CC1)C1C(=O)N(NC(=S)Nc3ccc(Cl)cc3)C(=O)C12 (stereo not drawn)
Activity (Coxsackievirus B2): inactive
Activity [1]: inactive
Activity [2]: inactive
Activity (Human alphaherpesvirus 1): inactive
Activity [3]: inactive
Activity (Yellow fever virus): inactive
Activity (Poliovirus 1): inactive
Activity [6]: inactive
Activity (Vaccinia virus): inactive

CC(C)C12C=CC(C)(CC1)C1C(=O)N(NC(=S)Nc3ccc(Cl)c(Cl)c3)C(=O)C12 (stereo not drawn)
Activity (Coxsackievirus B2): inactive
Activity [1]: inactive
Activity [2]: inactive
Activity (Human alphaherpesvirus 1): inactive
Activity [3]: inactive
Activity (Yellow fever virus): inactive
Activity (Poliovirus 1): inactive
EC50 [4]: > 59 µM
CC50 at 96 h [5]: 59 µM
Activity [6]: inactive
Activity (Vaccinia virus): inactive

CC(C)C12C=CC(C)(CC1)C1C(=O)N(N3CCCCS/C3=N\Cc3ccccc3)C(=O)C12 (stereo not drawn)
Activity (Coxsackievirus B2): inactive
Activity [1]: inactive
Activity [2]: inactive
Activity (Human alphaherpesvirus 1): inactive
Activity [3]: inactive
Activity (Yellow fever virus): inactive
Activity (Poliovirus 1): inactive
EC50 [4]: > 100 µM
CC50 at 96 h [5]: > 100 µM
Activity [6]: inactive
Activity (Vaccinia virus): inactive

C=CCNC(=S)NN1C(=O)C2C3CC(C(C)C)C(C=C3C)C2C1=O (stereo not drawn)
Activity (Coxsackievirus B2): inactive
Activity [1]: inactive
Activity [2]: inactive
Activity (Human alphaherpesvirus 1): inactive
Activity [3]: inactive
Activity (Yellow fever virus): inactive
Activity (Poliovirus 1): inactive
EC50 [4]: > 100 µM
CC50 at 96 h [5]: > 100 µM
Activity [6]: inactive
Activity (Vaccinia virus): inactive

O=C1Nc2ccc(Cl)cc2[C@@](C#CC2CC2)(C(F)(F)F)O1 [EFAVIRENZ]
CC50 at 96 h [5]: 35 µM

C=CC/N=C1\SCCCCN1N1C(=O)C2C(C1=O)C1(C(C)C)C=CC2(C)CC1 (stereo not drawn)
Activity (Coxsackievirus B2): inactive
Activity [1]: inactive
Activity [2]: inactive
Activity (Human alphaherpesvirus 1): inactive
Activity [3]: inactive
Activity (Yellow fever virus): inactive
Activity (Poliovirus 1): inactive
EC50 [4]: > 58 µM
CC50 at 96 h [5]: 58 µM
Activity [6]: inactive
Activity (Vaccinia virus): inactive

CC1=CC2C(C(C)C)CC1C1C(=O)N(NC(=S)Nc3ccc(C)cc3)C(=O)C21 (stereo not drawn)
Activity (Coxsackievirus B2): inactive
Activity [1]: inactive
Activity [2]: inactive
Activity (Human alphaherpesvirus 1): inactive
Activity [3]: inactive
Activity (Yellow fever virus): inactive
Activity (Poliovirus 1): inactive
Activity [6]: inactive
Activity (Vaccinia virus): inactive

Cc1ccc(NC(=S)NN2C(=O)C3C(C2=O)C2(C(C)C)C=CC3(C)CC2)cc1 (stereo not drawn)
Activity (Coxsackievirus B2): inactive
Activity [1]: inactive
Activity [2]: inactive
Activity (Human alphaherpesvirus 1): inactive
Activity [3]: inactive
Activity (Yellow fever virus): inactive
Activity (Poliovirus 1): inactive
Activity [6]: inactive
Activity (Vaccinia virus): inactive
